Results: PubChem BioAssay
This is one part of the list. Results filed as inconclusive are left out. A number with no mark means an inactive call. Calls of active or inactive are those of the source.

Legend:
[1] = biological target: Solute carrier family 12 member 5 (Homo sapiens) (UniProt Q9H2X9); test: KCC2 modulators in sodium-free buffer, confirmation, cell-based, HEK293 KCC2, thallium flux, secondary assay (AID 1713;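 active = thallium flux slope above the same plate's solvent-only control mean plus 3 SD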); details: FluoZin2 fluorescence, at 10 µM, hits give high values
In short: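 System: HEK cells expressing human KCC2 cotransporter; Buffer or medium: Na-free NMDG-Cl buffer; Also added: thallium sulfate stimulus buffer at pH 7.3; Dosing: 10 µM single dose, 0.1% DMSO; Timing: 48 min dye loading; Measured by: kinetic FluoZin2 fluorescence at 1 Hz, ex 480/em 540 nm; Read-out: baseline-normalized fluorescence slope, 10–20 s post-Tl+.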

[2] = PubChem AID 1714; details: HEK293-KCC2 + bumetanide/ouabain, thallium flux FluoZin2; at 10 µM; hits give high values;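 note: raw slope of fluorescence over initial fluorescence between 10 and 20 s after thallium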
In short: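 Assay system: HEK cells expressing the K-Cl cotransporter KCC2; buffer or medium: HBSS-HEPES plus ouabain 0.2 mM, bumetanide 2 mM; reagent: thallium stimulus; compound dosing: 10 µM single dose; timing: 48 min dye loading; signal: FluoZin2-AM (0.5 µM) fluorescence, 480 nm ex/540 nm em, 1 Hz kinetic imaging; replication: duplicates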

[3] = biological target: Solute carrier family 12 member 5 (Homo sapiens) (UniProt Q9H2X9); test: KCC2 modulators without ouabain present, confirmation, cell-based, HEK293 KCC2, thallium flux, FluoZin2, secondary assay 2 (AID 1715;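 active = thallium flux slope more than 3 SD above or below the plate's solvent-only control mean, mostly below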;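 note: raw slope with 0.1% DMSO as baseline and bumetanide as block control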); details: HEK293-KCC2, thallium flux FluoZin2 fluorescence; at 10 µM; actives lie on both sides; F/F0 rise rate, 10–20 s post-thallium
[4] = thallium flux modulation in parental HEK cells, confirmation, counter-screen for KCC2 modulator project, cell-based, counterscreen 1 (AID 1716); details: HEK293 parental cells, thallium flux FluoZin2, ouabain; at 10 µM; baseline-ratio fluorescence slope, 10–20 s after thallium
[5] = biological target: Solute carrier family 12 member 5 (Homo sapiens) (UniProt Q9H2X9); test: KCC2 inhibitors and activators, ouabain retest, confirmation, HEK-KCC2 cells (AID 1717;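 active = thallium flux slope beyond 3 SD from same-plate DMSO control mean in most replicates, usually higher, sometimes lower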;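 note: slope of initial-normalized fluorescence between seconds 10 and 20 after thallium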); details: HEK293-KCC2, thallium flux FluoZin2 fluorescence, at 10 µM, bidirectional: low = inhibitor, high = activator
[6] = native HEK Tl+ uptake effects, second counter-screen – HEK cells, counterscreen 2, counter-screen for KCC2 modulator project, confirmation (AID 1718;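 active = thallium flux slope above the same plate's solvent-control mean plus 3 SD in both duplicate wells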;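 note: run without ouabain in cells lacking the KCC2 cotransporter; slope of fluorescence scaled to its starting value between 10 and 20 s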); details: HEK293 parental, thallium flux FluoZin-2 fluorescence slope; at 10 µM
In short: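 Test system: parental HEK cells / Reagent: thallium sulfate stimulus, 12 mM in buffer, pH 7.3 / Compound: single 10 µM final compound dose, 0.1% DMSO / Timing: overnight cell culture at 37 °C, 48 min dye loading, compound before thallium / Detection: FluoZin-2 fluorescence kinetics / Read-out: rate of F/F0 rise, 10–20 s after thallium addition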

Sequence of Solute carrier family 12 member 5 (Homo sapiens) (Q9H2X9 whole entry, looked up): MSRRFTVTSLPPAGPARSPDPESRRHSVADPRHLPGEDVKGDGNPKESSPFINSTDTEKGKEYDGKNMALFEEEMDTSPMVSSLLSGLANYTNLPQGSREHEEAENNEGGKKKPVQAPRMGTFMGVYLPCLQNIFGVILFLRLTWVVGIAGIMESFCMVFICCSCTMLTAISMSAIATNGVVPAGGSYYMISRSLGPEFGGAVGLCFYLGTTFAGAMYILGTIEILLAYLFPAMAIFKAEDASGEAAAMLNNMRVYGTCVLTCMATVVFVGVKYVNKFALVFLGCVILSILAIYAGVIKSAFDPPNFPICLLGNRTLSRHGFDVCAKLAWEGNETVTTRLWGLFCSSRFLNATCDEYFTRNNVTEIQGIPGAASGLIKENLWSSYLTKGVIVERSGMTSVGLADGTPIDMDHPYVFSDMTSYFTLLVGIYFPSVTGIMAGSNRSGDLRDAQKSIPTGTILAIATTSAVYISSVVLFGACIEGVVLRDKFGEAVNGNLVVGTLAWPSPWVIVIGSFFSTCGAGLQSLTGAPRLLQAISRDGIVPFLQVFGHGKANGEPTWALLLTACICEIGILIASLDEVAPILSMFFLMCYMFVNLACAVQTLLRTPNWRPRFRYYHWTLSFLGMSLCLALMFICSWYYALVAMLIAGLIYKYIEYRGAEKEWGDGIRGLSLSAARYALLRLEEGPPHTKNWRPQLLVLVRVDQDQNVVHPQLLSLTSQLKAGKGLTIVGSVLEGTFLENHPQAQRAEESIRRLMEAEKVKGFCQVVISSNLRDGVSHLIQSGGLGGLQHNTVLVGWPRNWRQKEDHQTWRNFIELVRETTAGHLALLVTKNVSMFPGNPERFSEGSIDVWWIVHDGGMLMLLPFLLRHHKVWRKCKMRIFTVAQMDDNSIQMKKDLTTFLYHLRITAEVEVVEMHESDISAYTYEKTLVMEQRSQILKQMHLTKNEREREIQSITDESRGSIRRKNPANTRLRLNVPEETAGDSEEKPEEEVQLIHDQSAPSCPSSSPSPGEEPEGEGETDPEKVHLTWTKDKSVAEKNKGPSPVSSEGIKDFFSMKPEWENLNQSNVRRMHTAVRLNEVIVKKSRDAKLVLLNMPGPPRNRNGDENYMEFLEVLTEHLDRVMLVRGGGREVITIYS

Structure (SMILES)	normalised thallium flux (F/F0 slope) [1]	normalized thallium flux [2]	normalized thallium flux [3]	thallium flux rate (normalised fluorescence) [4]	raw Tl+ flux slope (below DMSO = inhibition, above = activation) [5]	thallium flux slope [6]
CCn1c(SCc2ccccc2)nc2c(c1=O)SCC2	0.00954	0.00493	0.0352	0.00537 (active)	0.0198	0.00988
N#Cc1nc(COc2ccc(-c3ccccc3)cc2)oc1NCc1cccnc1	0.00789	0.00445	0.029	0.00821	0.0173	0.01
CN(C)CCn1c(=S)[nH]c2ccc(Cl)cc2c1=O	0.00617	0.0089 (active)	0.0337	0.0128 (active)		0.0165 (active)
COc1ccc(CN2CCCCC2C)cc1OC (configuration not stated)	0.00901	0.00633	0.0321	0.00759	0.0191	0.011
O=C(NNC(=S)NC(=O)c1cn(-c2ccccc2)nc1-c1ccccc1)c1ccncc1	0.00764	0.0138 (active)	0.0344	0.0141 (active)		0.0155 (active)
CCCCn1c(=S)[nH]c2ccccc2c1=O	0.05 (active)	0.179 (active)	0.0834 (active)	0.114 (active)	0.145 (active)	0.0577 (active)
O=C(N/N=C/c1ccc(Br)o1)c1cncc(Br)c1	0.0115 (active)	0.0326 (active)	0.0307	0.0124 (active)		0.0107 (active)
Oc1ccccc1/C=N/n1c(-c2cccs2)n[nH]c1=S	0.02 (active)	0.0602 (active)	0.0326	0.0173 (active)	0.0288 (active)	0.0224 (active)
COc1ccccc1/C=C/C=N/n1c(-c2ccc(Cl)cc2Cl)n[nH]c1=S	0.0112	0.0155 (active)	0.0312	0.0105 (active)	0.0229	0.011
COc1ccc(-c2cn(-c3ccc(OC)cc3)c(=S)[nH]2)cc1	0.00623	0.0216 (active)	0.0299	0.0163 (active)		0.0135 (active)
COc1ccc([N+](=O)[O-])cc1NC(=O)COC(=O)/C=C/c1ccco1	0.00867	0.00651	0.0316	0.0079	0.0204	0.011
O=C(Cn1cnc2c(nnn2Cc2ccc(F)cc2)c1=O)NCc1ccc2c(c1)OCO2	0.0157	0.00497	0.0238 (active)	0.00772	0.0137	0.0107
CC(C)n1cnc2c(Nc3cccc(Cl)c3)nc(N(CCO)CCCO)nc21	0.00575	0.00472	0.0232 (active)	0.0075		0.0113
CC(=O)NNc1cc(=O)c2c(=O)n(C)c(=O)n(C)c2[nH]1	0.0167	0.00524	0.0281	0.00797	0.0159	0.0112
COc1ccc(C2/C=C\CN(S(=O)(=O)c3cccs3)CC(=O)N2Cc2ccc(F)cc2)cc1 (configuration not stated)	0.00741	0.00428	0.0313	0.00682		0.00998
CCCn1c(=S)[nH]c2ccc(C(F)(F)F)cc21	0.00727	0.0987 (active)	0.0617 (active)	0.0842 (active)	0.0775 (active)	0.0576 (active)
Cc1cccc(-n2c(SCC(N)=O)nc3c(c2=O)C2(CCCCC2)Cc2ccccc2-3)c1	0.00538	0.017 (active)	0.032	0.0115 (active)		0.0138 (active)
COc1ccc2[nH]c(=S)cc(C)c2c1	0.00897	0.0111 (active)	0.0317	0.0146 (active)	0.0267	0.0122 (active)
CSc1sc(C(=O)NNC(=O)c2ccc(Cl)cc2)c2c1C=CCC2	0.0166 (active)	0.0484 (active)	0.0343	0.0305 (active)	0.0333 (active)	0.0136 (active)
CCOc1cccc(/C=N/N2C(=O)CSC2=S)c1O	0.00656	0.0152 (active)	0.0319	0.0178 (active)		0.0167 (active)
